{"source": "ChEMBL document CHEMBL4014276", "about": "“Diphenylurea derivatives for combating methicillin- and vancomycin-resistant Staphylococcus aureus” (Eur J Med Chem, 2017)", "key": {"Staphylococcus aureus [1]": {"system": "Staphylococcus aureus", "assay": "Bactericidal activity against methicillin-resistant Staphylococcus aureus USA300 NRS384 clinical isolate after 18 hrs by broth microdilution method", "assay_type": "functional", "conditions": "USA300 NRS384, 18 h", "outline": "(§1)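 From MIC wells without visible growth, 5 uL spotted onto Tryptic soy agar, incubated 37 °C for at least 18 h; MBC taken as lowest concentration giving 99.9% growth inhibition.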"}, "Staphylococcus aureus [2]": {"system": "Staphylococcus aureus", "assay": "Antibacterial activity against methicillin-resistant Staphylococcus aureus USA100 NRS382 clinical isolate preincubated followed by bacterial subculturing for 2 weeks", "assay_type": "functional"}, "[3]": {"assay": "Total AUC in naive Sprague-Dawley rat at 50 mg/kg ,po administered via gavage by LC-MS/MS method", "assay_type": "ADME, organism-based", "design": "dose 50 mg/kg, time AUCmax, route oral", "conditions": "in vivo", "outline": "(§2)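 Male naïve rats, three animals; single oral gavage dose in 5% ethanol, 45% PEG 400, 50% water. Blood drawn into EDTA-K2 tubes over 24 h post dose; plasma protein-precipitated with acetonitrile, parent quantified by LC/MS/MS.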"}, "Staphylococcus aureus [4]": {"system": "Staphylococcus aureus", "assay": "Bactericidal activity against methicillin-resistant Staphylococcus aureus USA400 assessed as time required to reduce log10CFU of bacterial load at 4 times MIC by time kill assay", "assay_type": "functional"}, "Staphylococcus aureus [5]": {"system": "Staphylococcus aureus", "assay": "Bactericidal activity against methicillin-resistant Staphylococcus aureus USA400 NRS123 clinical isolate after 18 hrs by broth microdilution method", "assay_type": "functional", "conditions": "USA400 NRS123, 18 h", "outline": "as §1"}, "Staphylococcus aureus [6]": {"system": "Staphylococcus aureus", "assay": "Bactericidal activity against methicillin-resistant Staphylococcus aureus USA400 infected in mouse J774 cells assessed as reduction in colony forming units at 16 ug/ml after 24 hrs by time kill assay relative to control", "design": "scale not given: the % may be the effect or the level left"}, "[7]": {"assay": "Intrinsic clearance in human liver microsomes in absence of NADPH by LC-MS/MS method", "assay_type": "ADME, microsome", "conditions": "read-out: CLH"}, "Staphylococcus aureus [8]": {"system": "Staphylococcus aureus", "assay": "Antibacterial activity against Staphylococcus aureus RN4220 NRS107 clinical isolate after 20 hrs by broth microdilution method", "assay_type": "functional", "conditions": "RN4220 NRS107, 20 h", "outline": "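CLSI broth microdilution in cation-adjusted Mueller Hinton broth; compounds serially diluted, triplicate samples; 37 °C, 20 h. MIC read visually as lowest concentration with no visible growth; mean of triplicate determinations reported.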"}, "Staphylococcus aureus [9]": {"system": "Staphylococcus aureus", "assay": "Bactericidal activity against methicillin-resistant Staphylococcus aureus USA200 NRS383 clinical isolate after 18 hrs by broth microdilution method", "assay_type": "functional", "conditions": "USA200 NRS383, 18 h", "outline": "as §1"}, "[10]": {"assay": "Apparent permeability across basolateral to apical side in human Caco2 cells at 10 uM after 2 hrs by LC-MS/MS method", "assay_type": "ADME, cell-based", "conditions": "Caco-2"}, "[11]": {"assay": "AUClast in naive Sprague-Dawley rat at 50 mg/kg ,po administered via gavage by LC-MS/MS method", "assay_type": "ADME, organism-based", "design": "dose 50 mg/kg, time 0 - last, route oral", "conditions": "in vivo", "outline": "as §2"}, "Staphylococcus aureus [12]": {"system": "Staphylococcus aureus", "assay": "Antibacterial activity against methicillin-resistant Staphylococcus aureus USA400 NRS123 clinical isolate preincubated followed by bacterial subculturing for 2 weeks", "assay_type": "functional"}}, "note": "The source made the active and inactive calls. No cut-off for these calls is given here.", "data": [{"smiles": "C/C(=N\\NC(=N)N)c1ccc(NC(=O)Nc2ccc(OC3CCCCCC3)cc2)cc1", "values": [{"measurement": "MBC", "setting": "Staphylococcus aureus [1]", "value": 4, "unit": "µg/mL"}, {"measurement": "Activity", "setting": "Staphylococcus aureus [2]", "value": "Active"}, {"measurement": "AUC", "setting": "[3]", "value": 384, "unit": "ng·h/mL"}, {"measurement": "Time", "setting": "Staphylococcus aureus [4]", "value": "<=4 hr"}, {"measurement": "MBC", "setting": "Staphylococcus aureus [5]", "value": 4, "unit": "µg/mL"}, {"measurement": "Activity", "setting": "Staphylococcus aureus [6]", "value": 69, "unit": "%"}, {"measurement": "microsomal CLint", "setting": "[7]", "value": 42.9, "unit": "µL/min/mg"}, {"measurement": "MIC", "setting": "Staphylococcus aureus [8]", "value": 2, "unit": "µg/mL"}, {"measurement": "MBC", "setting": "Staphylococcus aureus [9]", "value": 4, "unit": "µg/mL"}, {"measurement": "Papp B→A at 2 h, 10 µM", "setting": "[10]", "value": 51.9, "unit": "×10⁻⁶ cm/s"}, {"measurement": "AUC(0-t)", "setting": "[11]", "value": 218, "unit": "ng·h/mL"}, {"measurement": "Activity", "setting": "Staphylococcus aureus [12]", "value": "Active"}]}]}
